# rRNA inh HTS: inhibitors of bacterial rRNA selective over humanized ribosomes. 350,000 compounds, 1.6% hits. GFP signal change (wild-type ribosome), % (concentration not given with the values). E. coli WT GFP vs humanized-ribosome RFP mutants, fluorescence, 24 h; active compounds read low; DMSO median 0, no signal -100;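 active = significant combined selectivity score with lowered wild-type GFP, culture density cut under 30%, mutant RFP and density less affected; inactive = any of these conditions unmet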
# CR mimetic SO: yeast age-related superoxide inhibition as caloric restriction mimetic; S. cerevisiae aged cells, superoxide DHE fluorescence; active compounds read low; superoxide response (% of plate mean), % at 10 µM; 330,000 compounds, 0.18% hits; AID 2690;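 active = superoxide response under a set limit, about three screen SD below normal, cut at about 65% in these data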;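 note: yeast aged for seven days with compound at 30 °C before DHE staining; 100% = average MFI of all compound-treated wells on the plate with controls excluded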
# PglD DTNB: PglD (C. jejuni) enzyme inhibition | 360,000 compounds, 0.098% hits | inhibition, % at 12.5 µM | purified PglD enzyme, DTNB colorimetric CoA detection; in the data active = inhibition above about 16%, passing the limit was not always enough; inconclusive = no clear call, values can overlap the other calls
# Cneo AK release: Cryptococcus neoformans lysis via adenylate kinase release | C. neoformans lysis, adenylate kinase release luminescence, 4 h; normalised: neutral wells 0, clomiphene wells 100 | lysis activity, % at 15 µM | 360,000 compounds, 0.2% hits | AID 651654;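 active = mean lysis activity across replicates of at least 80%, whatever share of replicates individually reach that level; inactive = mean lysis activity below 80%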
#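 Test system: log-phase Cryptococcus neoformans yeast cells; Quantity: yeast cell density of 5 × 10^6 cells/mL; Buffer or medium: YPD; Doses: single compound concentration per well; Timing: 4 h at 37 °C static, read 1 h later; Measured by: AK luminescence; Read-out basis: lysis from increased AK signal; Control set: Clomiphene as positive control.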
# SUMO Mot1 rescue: SUMOylation pathway inhibition by Mot1-301 growth rescue | S. cerevisiae Mot1-301 growth rescue, ATP luminescence, 38.5C; percent above DMSO median, 100 means doubled | growth rescue, % at 18.8 µM | 320,000 compounds, 1% hits | AID 2716;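 active = every valid replicate shows activation above 250% relative to neutral control wells; inactive = the rest, any valid replicate at or below 250%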;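 note: OY570 slx delta 5 strain wells were the positive control but not used for scaling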
# AID977621: growth inhibition of wild-type GFP E. coli, dose response, H69 mutant RFP, cherry-pick. E. coli wild-type GFP strain growth, fluorescence, 24 h. shares compounds with rRNA inh HTS. 1,900 tested, under 10 active. activity change, negative = inhibition at 50 µM;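 active = Wild-type ribosome reporter drop at least double the humanized mutant ribosome reporter drop, growth loss under a set limit; inconclusive = no clear call, values can overlap the other calls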;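 note: wild-type GFP and H69 mutant RFP strains grown together 50/50 in each well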
# AID977628: E. coli growth inhibition, wild-type GFP versus h24 humanized RFP strain, dose response, h24 mutant RFP vs wild-type GFP, cherry-pick | AID 977628 | activity change, negative = inhibition at 50 µM | shares compounds with rRNA inh HTS | E. coli WT GFP strain growth, fluorescence, 24 h | 1,900 tested, under 10 active;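 active = compound lowering the normal-ribosome reporter at least twice as much as the humanized-ribosome reporter, growth loss under a set limit; inconclusive = no clear call, values can overlap the other calls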;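 note: wild-type GFP and h24 humanized RFP strains co-cultured 1 to 1 per well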
# Starred values were filed as active, the others as inactive; ? = inconclusive; · = no result shown. Only some compounds are listed: those with a hit (about 2.2% of all), similar ones and a draw of the others.
SMILES,rRNA inh HTS,CR mimetic SO,PglD DTNB,Cneo AK release,SUMO Mot1 rescue,AID977621,AID977628
O=C(c1cccs1)c1c[nH]cc1-c1ccccc1,-30*,100,12,1,16,-0.54,-2.7
Cc1ccc(S(=O)(=O)N(C)C[C@@H]2Oc3ccc(NS(=O)(=O)c4cccs4)cc3CC(=O)N([C@@H](C)CO)C[C@H]2C)cc1,-3,·,3,0,·,·,·
COc1ccc(C2CC(=O)CCN2S(=O)(=O)c2ccc(C)cc2)cc1 (stereo not given),-22*,·,1,2,·,-6.1,?
O=c1[nH]c(C2CCCN(S(=O)(=O)c3ccccc3Cl)C2)nc2c1nnn2Cc1ccc2c(c1)OCCO2 (stereo not given),-18*,107,0,3,14,-8.8,·
COc1ccccc1CNC(=O)C[C@H]1C[C@@H]2c3cc(NS(=O)(=O)c4ccc(F)cc4)ccc3O[C@@H]2[C@@H](CO)O1,-5,·,0,-19,·,·,·
COc1ccc(NC(=O)Nc2cccc3c2O[C@H](CN(C)S(=O)(=O)c2ccc(Cl)cc2)[C@H](C)CN([C@H](C)CO)C3=O)cc1,-18,·,0,-6,·,-15,?
O=C(COC(=O)CNC(=O)c1ccc(F)cc1)Nc1cccc(S(=O)(=O)N2CCCC2)c1,-18*,91,·,·,3,-11,-3.9
Cc1cccc(OCCn2c(=O)oc3ccc(C)cc32)c1,-27*,96,19,-1,-6,2.7,-1.3
Cc1cc(C(C)(C)C)ccc1OCCCCN1CCCC1,·,100,·,·,-3,·,·
CC(C)CC#Cc1ccc([C@H]2[C@@H](CO)N3CCCCN(S(=O)(=O)Cc4ccccc4)C[C@H]23)cc1,-21*,·,2,2,·,·,?
COc1ccc(NC(=O)CCS(=O)(=O)c2ccccc2Cl)cc1S(=O)(=O)Nc1ccc(Cl)cc1,-19*,88,·,·,163,-7.7,·
Cc1ccc(C#CC[N+](C)(C)CC#Cc2ccccc2)cc1,-54*,105,·,·,-7,·,?
Cc1ccc(C(=O)NCCNc2nc3cc(C)c(C)cc3cc2C)cc1,·,101,0,1,21,·,·
CC(C)NC(=O)N(C)C[C@@H]1Oc2ncc(-c3ccc(C(=O)N(C)C)cc3)cc2C(=O)N([C@H](C)CO)C[C@@H]1C,2,·,-2,-6,·,·,·
CCOc1ccccc1N1CC(C(=O)Nc2cccc(S(=O)(=O)N3CCCCC3)c2)CC1=O (stereo not given),-21*,86,4,1,25,-21,?
CCCNC(=O)c1ccc(N2CC3CC(C2)c2cccc(=O)n2C3)c(NC(=O)Nc2ccc(CC)cc2)c1 (stereo not given),-5,102,1,1,-2,·,·
COc1cccc(S(=O)(=O)N2CCCCN3[C@H](CO)[C@@H](c4ccc(C#CC(C)C)cc4)[C@H]3C2)c1,-47*,·,-5,6,·,·,?
CN(C)CCCN1c2ccccc2Sc2ccccc21,·,95,-1,4,89,·,·
Cc1ccc(S(=O)(=O)N(C)C[C@H]2OCCCC[C@@H](C)Oc3ccc(NC(=O)Nc4cccc5ccccc45)cc3C(=O)N([C@@H](C)CO)C[C@@H]2C)cc1,-2,·,2,0,·,·,·
CCOC(=O)COC(=O)c1ccc(O)cc1,·,92,-9,-3,-11,·,·
COc1cccc(S(=O)(=O)N2CCCCN3[C@H](CO)[C@@H](c4ccc(C#CC(C)C)cc4)[C@@H]3C2)c1,7,·,1,-2,·,?,·
CCN1C(=O)c2cccc3c(S(=O)(=O)N(C)C)ccc1c23,-11,·,5,-2,·,·,·
COc1ccccc1C1CCN(C(=O)c2ccco2)CC1,-23*,90,2,-3,-4,-4.1,?
COc1cccc(-c2ccc3c(c2)[C@@H]2[C@@H](CCN2C(=O)Cc2ccccc2)[C@H](CO)N3)c1,-23,·,2,46,·,·,·
